In ChEMBL document CHEMBL4052819 (2017):
In brackets after ≈: the same amount, converted by molar mass. Non-standard residues stand in square brackets, D forms with d. Residues, ends and D or L forms follow the SMILES beside them. *: point of attachment. Heptanoyl = CCCCCCC(=O)*; Octanoyl = CCCCCCCC(=O)*; Dab = NCC[C@H](N)C(=O)O; Hexanoyl = CCCCCC(=O)*

Tests used:
Staphylococcus aureus [1] = assay: Antibacterial activity against methicillin-resistant Staphylococcus aureus ATCC 43300 after 18 to 20 hrs by broth microdilution method; type: functional
Outline: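 Broth microdilution in tryptic soy broth: 2-fold dilutions mixed 1:1 with ~1.5 × 10^5 CFU/mL bacterial suspension in TSB, final 0.5–32 μg/mL, 37 °C for 18–20 h. MIC = lowest concentration with no visible growth. At least three independent experiments, one replicate each.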

Escherichia coli [2] = assay: Antibacterial activity against Escherichia coli ATCC 25922 after 18 to 20 hrs by broth microdilution method; type: functional
Outline: (§1)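 Broth microdilution in tryptic soy broth: 2-fold dilutions mixed 1:1 with ~1.5 × 10^5 CFU/mL inoculum, final 0.5–32 μg/mL; 37 °C, 18–20 h. MIC taken as lowest concentration giving no visible growth. At least three independent experiments, one replicate each.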

Pseudomonas aeruginosa [3] = assay: Antibacterial activity against Pseudomonas aeruginosa ATCC 27853 after 18 to 20 hrs by broth microdilution method; type: functional; outline: as §1
Enterococcus faecium [4] = assay: Antibacterial activity against Enterococcus faecium ATCC 19434 after 18 to 20 hrs by broth microdilution method; type: functional; outline: as §1
Staphylococcus aureus [5] = assay: Antibacterial activity against Staphylococcus aureus ATCC 29213 after 18 to 20 hrs by broth microdilution method; type: functional; outline: as §1
Acinetobacter baumannii [6] = assay: Antibacterial activity against Acinetobacter baumannii ATCC 19606 after 18 to 20 hrs by broth microdilution method; type: functional; settings: ATCC 19606 = CIP 70.34 = JCM 6841
Klebsiella pneumoniae [7] = assay: Antibacterial activity against Klebsiella pneumoniae ATCC 13883 after 18 to 20 hrs by broth microdilution method; type: functional
Staphylococcus aureus [8] = assay: Bactericidal activity against Staphylococcus aureus ATCC 29213; type: functional; settings: read-out: MBC99.9
Outline: (§2)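 MBC from MIC plates at end point: 50 μL from each well with no visible growth plated on tryptic soy agar and counted. MBC taken as lowest concentration giving ≥99.9% fall in viable count relative to initial inoculum. Three independent experiments, one replicate each.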

Klebsiella pneumoniae [9] = assay: Bactericidal activity against Klebsiella pneumoniae ATCC 13883; type: functional; settings: read-out: MBC99.9; outline: as §2
Escherichia coli [10] = assay: Bactericidal activity against Escherichia coli ATCC 25922; type: functional; settings: read-out: MBC99.9; outline: as §2
Staphylococcus aureus [11] = assay: Antibacterial activity against Staphylococcus aureus ATCC 29213 after 18 to 20 hrs in presence of 95% serum by broth microdilution method; type: functional
Outline: (§3)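 Same microdilution with human serum as medium: compound 2-fold diluted in 100% serum, mixed 1:1 with 90% serum holding ~1.5 × 10^5 CFU/mL, giving 95% serum and final 0.5–64 μg/mL. MIC read as no visible growth after incubation as for the broth test.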

Enterococcus faecium [12] = assay: Bactericidal activity against Enterococcus faecium ATCC 19434; type: functional; settings: read-out: MBC99.9; outline: as §2
Pseudomonas aeruginosa [13] = assay: Bactericidal activity against Pseudomonas aeruginosa ATCC 27853; type: functional; settings: read-out: MBC99.9; outline: as §2
Staphylococcus aureus [14] = assay: Bactericidal activity against methicillin-resistant Staphylococcus aureus ATCC 43300; type: functional; settings: read-out: MBC99.9
Outline: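 MBC taken at the end of the MIC test: 50 μL from each well without visible growth plated on tryptic soy agar. MBC = lowest concentration giving ≥99.9% reduction in viable cells relative to the initial inoculum. Three independent experiments, one replicate each.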

Acinetobacter baumannii [15] = assay: Bactericidal activity against Acinetobacter baumannii ATCC 19606; type: functional; settings: ATCC 19606 = CIP 70.34 = JCM 6841, read-out: MBC99.9; outline: as §2
Escherichia coli [16] = assay: Antibacterial activity against Escherichia coli ATCC 25922 after 18 to 20 hrs in presence of 95% serum by broth microdilution method; type: functional; outline: as §3
Acinetobacter baumannii [17] = assay: Potentiation of rifampicin-mediated antibacterial activity against Acinetobacter baumannii ATCC 19606 assessed as decrease in rifampicin MIC at 4 ug/ml by checkerboard method relative to control; type: functional, ATCC 19606 = CIP 70.34 = JCM 6841
Acinetobacter baumannii [18] = assay: Potentiation of rifampicin-mediated antibacterial activity against Acinetobacter baumannii ATCC 19606 assessed as rifampicin MIC at 2 ug/ml by checkerboard method (reference value: 16 ug/ml); type: functional; settings: ATCC 19606 = CIP 70.34 = JCM 6841
Klebsiella pneumoniae [19] = assay: Potentiation of rifampicin-mediated antibacterial activity against Klebsiella pneumoniae ATCC 13883 assessed as decrease in rifampicin MIC at 2 ug/ml by checkerboard method relative to control; type: functional
Klebsiella pneumoniae [20] = assay: Potentiation of rifampicin-mediated antibacterial activity against Klebsiella pneumoniae ATCC 13883 assessed as rifampicin MIC at 2 ug/ml by checkerboard method (reference value: 16 ug/ml); type: functional

Row | SMILES | MIC (Staphylococcus aureus [1]) [µg/mL] | MIC (Escherichia coli [2]) [µg/mL] | MIC (Pseudomonas aeruginosa [3]) [µg/mL] | MIC (Enterococcus faecium [4]) [µg/mL] | MIC (Staphylococcus aureus [5]) [µg/mL] | MIC (Acinetobacter baumannii [6]) [µg/mL] | MIC (Klebsiella pneumoniae [7]) [µg/mL] | MBC (Staphylococcus aureus [8]) [µg/mL] | MBC (Klebsiella pneumoniae [9]) [µg/mL] | MBC (Escherichia coli [10]) [µg/mL] | MIC (Staphylococcus aureus [11]) [µg/mL] | MBC (Enterococcus faecium [12]) [µg/mL] | MBC (Pseudomonas aeruginosa [13]) [µg/mL] | MBC (Staphylococcus aureus [14]) [µg/mL] | MBC (Acinetobacter baumannii [15]) [µg/mL] | MIC (Escherichia coli [16]) [µg/mL] | fold change (FC) (Acinetobacter baumannii [17]) | MIC (Acinetobacter baumannii [18]) [µg/mL] | fold change (FC) (Klebsiella pneumoniae [19]) | MIC (Klebsiella pneumoniae [20]) [µg/mL]
1 | CCCCCCC(=O)N[C@@H](CCN)C(=O)N[C@@H](Cc1ccccc1)C(=O)N[C@@H](CCN)C(=O)N[C@H](Cc1ccccc1)C(=O)N[C@@H](CC(C)C)C(=O)N[C@@H](CCN)C(=O)N[C@@H](C(=O)N[C@@H](CC(C)C)C(=O)N[C@@H](CO)C(N)=O)C(C)C (Heptanoyl-[Dab]F[Dab][dF]L[Dab][dV]LS-NH2) | 32 (≈ 28.2 µM) | 1 to 4 (≈ 0.88 to 3.52 µM) | 2 to 4 (≈ 1.76 to 3.52 µM) | > 32 | ≥ 32 | 32 (≈ 28.2 µM) | 8 (≈ 7.04 µM) |  |  |  |  |  |  |  |  |  |  |  |  | 
2 | CCCCCCC(=O)N[C@@H](CCN)C(=O)N[C@H](C(=O)N[C@@H](CCN)C(=O)N[C@H](Cc1ccccc1)C(=O)N[C@@H](CC(C)C)C(=O)N[C@@H](CCN)C(=O)N[C@H](CC(C)C)C(=O)N[C@@H](CC(C)C)C(=O)N[C@@H](CO)C(N)=O)[C@@H](C)CC (Heptanoyl-[Dab]I[Dab][dF]L[Dab][dL]LS-NH2) | 16 (≈ 14.3 µM) | 1 to 4 (≈ 0.896 to 3.58 µM) | 2 to 4 (≈ 1.79 to 3.58 µM) | 8 to 16 (≈ 7.17 to 14.3 µM) | 16 to 32 (≈ 14.3 to 28.7 µM) | 8 to 16 (≈ 7.17 to 14.3 µM) | 4 (≈ 3.58 µM) | 16 to 32 (≈ 14.3 to 28.7 µM) | 8 (≈ 7.17 µM) | 16 (≈ 14.3 µM) | 32 | 16 (≈ 14.3 µM) | 8 to 16 (≈ 7.17 to 14.3 µM) | 16 to 32 (≈ 14.3 to 28.7 µM) | 16 (≈ 14.3 µM) | 16 |  |  |  | 
3 | CCCCCCC(=O)N[C@@H](CCN)C(=O)N[C@H](C(=O)N[C@@H](CCN)C(=O)N[C@H](Cc1ccccc1)C(=O)N[C@@H](CC(C)C)C(=O)N[C@@H](CCN)C(=O)N[C@@H](C(=O)N[C@@H](CC(C)C)C(=O)N[C@@H](CO)C(N)=O)C(C)C)[C@@H](C)CC (Heptanoyl-[Dab]I[Dab][dF]L[Dab][dV]LS-NH2) | > 32 | 4 (≈ 3.63 µM) | 4 (≈ 3.63 µM) | > 32 | > 32 | > 32 | 32 (≈ 29 µM) |  |  |  |  |  |  |  |  |  | 4096 | 0.0078 | >=8192 | 0.0039
4 | CCCCCCC(=O)N[C@@H](CCN)C(=O)N[C@H](C(=O)N[C@@H](CCN)C(=O)N[C@H](Cc1ccccc1)C(=O)N[C@@H](CC(C)C)C(=O)N[C@@H](CCN)C(=O)N[C@@H](C(=O)N[C@@H](CC(C)C)C(=O)N[C@@H](CO)C(N)=O)C(C)C)C(C)C (Heptanoyl-[Dab]V[Dab][dF]L[Dab][dV]LS-NH2) | > 32 | 16 (≈ 14.7 µM) | 16 (≈ 14.7 µM) | > 32 | > 32 | > 32 | > 32 |  |  |  |  |  |  |  |  |  | 256 - 512 | 0.125 | 4096 | 0.0156
5 | CCCCCC(=O)N[C@@H](CCN)C(=O)N[C@H](C(=O)N[C@@H](CCN)C(=O)N[C@H](Cc1ccccc1)C(=O)N[C@@H](CC(C)C)C(=O)N[C@@H](CCN)C(=O)N[C@@H](C(=O)N[C@@H](CC(C)C)C(=O)N[C@@H](CO)C(N)=O)C(C)C)[C@@H](C)CC (Hexanoyl-[Dab]I[Dab][dF]L[Dab][dV]LS-NH2) | > 32 | 8 to 16 (≈ 7.35 to 14.7 µM) | 8 to 16 (≈ 7.35 to 14.7 µM) | > 32 | > 32 | > 32 | ≥ 32 |  |  |  |  |  |  |  |  |  | 4096 - 8192 | 0.0078 to 0.0156 | 8192 | 0.0039
6 | CCCCCCCC(=O)N[C@@H](CCN)C(=O)N[C@@H](CCN)C(=O)N[C@@H](CCN)C(=O)N[C@H](Cc1ccccc1)C(=O)N[C@@H](CC(C)C)C(=O)N[C@@H](CCN)C(=O)N[C@@H](C(=O)N[C@@H](CC(C)C)C(=O)N[C@@H](CCN)C(N)=O)C(C)C (Octanoyl-[Dab][Dab][Dab][dF]L[Dab][dV]L[Dab]-NH2) | > 32 | > 32 | 16 to 32 (≈ 14.3 to 28.7 µM) | > 32 | ≥ 32 | > 32 | > 32 |  |  |  |  |  |  |  |  |  | 256 - 512 | 0.0312 to 0.0625 | 256 | 0.0625 to 0.125
